The values below come from the array DNA melting data of Ke et al. (doi:10.1101/2024.01.08.574731).

Data set [1] in a line: melting temperature; fluorescence melt of hairpins on a sequencing array, two-state fit, raised by 9.35 °C to match UV melts. As to conditions: sodium 0.088 M. The method, boiled down: (§1)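 Melting temperature and folding enthalpy were derived from bootstrapped two-state fits. The fitted temperatures were raised by 9.35 °C to agree with UV melts, and four replicates were combined by inverse variance. The underlying data were Cy3 fluorescence images of library hairpins, with annealed Cy3 and quencher oligos, on a sequenced MiSeq flow cell in 50 mM Na-HEPES pH 8.0, 25 mM NaCl, taken in 2.5 °C steps up to 60 °C, normalised to pre-quench Cy3 and to control constructs.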

A short description of data set [2]: folding enthalpy; higher = less favourable; fluorescence melt of hairpins on a sequencing array, two-state fit. As to conditions: sodium 0.088 M. In short, it runs like this: as §1

GGAGCCGAAAGGCTATCC ((((((....)))..))): in data set [1], the Tm is 38.2 °C. Moreover, the folding enthalpy in data set [2] is -8.64 kcal/mol.
As to GGAGTTGGAAACAGTTCC (((..((....))..))), in data set [1], the Tm was 35 °C. Moreover, the folding enthalpy in data set [2] is -13.4 kcal/mol.
In the same order, the values of GCCAGTCGAAAGACGGGC (((.(((....))).))) are 68.6 °C and -35 kcal/mol.
In the same order, the values of GCTTCGCGAAAGCCCAGC (((..((....))..))) are 31.2 °C and -7.98 kcal/mol.
For the sequence GTACTCGGAAACGAATAC (((.(((....))).))), in data set [1], the Tm was 33.5 °C. Further, the folding enthalpy in data set [2] is -17.8 kcal/mol.
For GCGATGCGAAAGCAAGGC ((..(((....)))..)), the Tm in data set [1] is 42.3 °C. Further, the folding enthalpy in data set [2] is -17.2 kcal/mol.
In the same order, the values of GTAAAGGAAACTTTAC ((((((....)))))) are 40.6 °C and -32.6 kcal/mol.
GTTTCTGGAAACAGGAAC (((.(((....))).))): the Tm in data set [1] was determined as 43.6 °C. The folding enthalpy in data set [2] is -30.4 kcal/mol.
Regarding GGGCCCGAAAGGGCTCCC ((((((....)))..))), the Tm in data set [1] worked out at 59.7 °C. Besides, the folding enthalpy in data set [2] is -9.89 kcal/mol.
Turning to GATCTACATTTAGATC ((((((....)))))), the Tm in data set [1] was found to be 39 °C. Also, in data set [2], the folding enthalpy is -35.3 kcal/mol.
With GATCTGCTTCAGATC ((((((...)))))), the Tm in data set [1] is 48.7 °C. The folding enthalpy in data set [2] is -36.6 kcal/mol.
Take GGCCTTGCGAAAGCAGCC (((..(((....)))))): in data set [1], the Tm turned out to be 45.2 °C. Further, the folding enthalpy in data set [2] is -15.8 kcal/mol.
For GATCGTTTAACGATC ((((((...)))))) the same measures were 55.7 °C and -36.6 kcal/mol.
Turning to GACGACGAAAGTCTCGTC ((((((....)))..))), the Tm in data set [1] was found to be 46.9 °C. The folding enthalpy in data set [2] is -17.1 kcal/mol.
TTACCGAAAGGTAA (((((....))))): in data set [1], the Tm stood at 50.4 °C. In data set [2], the folding enthalpy was -16.7 kcal/mol.
In the same order, the values of GGTATTCGAAAGAACACC (((.(((....))).))) are 39.3 °C and -29.4 kcal/mol.
Consider TGCTGGAAACAGCA (((((....))))), for which the Tm in data set [1] is 53.1 °C. Besides, the folding enthalpy in data set [2] is -19.4 kcal/mol.
For GATCATACCTATGATC ((((((....)))))) the same measures were 48.6 °C and -41.5 kcal/mol.
For GATCGTTTCCACGATC ((((((....)))))) the same measures were 54 °C and -40.5 kcal/mol.
For GCGCATACGAAAGTACGC (((..(((....)))))) the same measures were 44.9 °C and -22.7 kcal/mol.
With GCACTCGGAAACGAACGC ((..(((....)))..)), the Tm in data set [1] came to 27.8 °C. The folding enthalpy in data set [2] is -13.9 kcal/mol.
On to CGCTCCGGAAACGGTGCG (((.(((....))).))), for which the Tm in data set [1] came out at 60.2 °C. Also, the folding enthalpy in data set [2] was -31.3 kcal/mol.
In the same order, the values of GAGTAAGAAATTACTC ((((((....)))))) are 40.1 °C and -24.5 kcal/mol.
For GATCTGATACAGATC ((((((...)))))) the same measures were 48.7 °C and -39.4 kcal/mol.
For GCATGTGGAAACACGTGC (((.(((....))).))) the same measures were 55.6 °C and -45.4 kcal/mol.
On to GTTCGCGAAAGCGCGAAC ((((((....)))..))), for which the Tm in data set [1] amounted to 65 °C. Moreover, the folding enthalpy in data set [2] was -27.4 kcal/mol.
In the same order, the values of GGTCGCGAAAGCGGAACC ((((((....)))..))) are 47.8 °C and -15.3 kcal/mol.
For the sequence GCTCTACGAAAGTATAGC (((.(((....))).))), the Tm in data set [1] amounted to 42.5 °C. Besides, the folding enthalpy in data set [2] was -29.7 kcal/mol.
Consider GCCTAGCGAAAGCCTGGC (((..((....))..))), for which the Tm in data set [1] was 52.1 °C. Further, the folding enthalpy in data set [2] was -19.6 kcal/mol.
Take GTATCCGAAAGGAACTAC ((((((....)))..))): in data set [1], the Tm was 33.4 °C. Besides, in data set [2], the folding enthalpy was -14.3 kcal/mol.
Consider GTATGCGGAAACGCATGC (.(((((....))))).), for which the Tm in data set [1] stood at 55.5 °C. Moreover, the folding enthalpy in data set [2] is -21.2 kcal/mol.
As for GCGCGACCGAAAGGTCGC (((..(((....)))))), the Tm in data set [1] is 68.5 °C. Also, the folding enthalpy in data set [2] was -5.08 kcal/mol.
In the same order, the values of GGATATGGAAACGTATCC (((((.(....).))))) are 43.4 °C and -35.5 kcal/mol.
In the same order, the values of GCGACGCGAAAGCATTGC ((.(.((....)).).)) are 40.5 °C and -19.2 kcal/mol.
In the same order, the values of GCTGGCGAAAGCCCCAGC ((((((....)))..))) are 43.5 °C and -14.8 kcal/mol.
On to GGTAACGAAAGTTGAACC ((((((....)))..))), for which the Tm in data set [1] was 30.1 °C. For the same sequence, the folding enthalpy in data set [2] is -14.2 kcal/mol.
With GCATAAGGAAACTTGTGC (((.(((....))).))), the Tm in data set [1] is 45.1 °C. Moreover, the folding enthalpy in data set [2] was -25.8 kcal/mol.
For GCAAAGCGAAAGCTTAGC ((.((((....)))).)) the same measures were 57.2 °C and -19 kcal/mol.
In the same order, the values of GCGTTCGAAAGAACCGC ((((((....))).))) are 54.3 °C and -23.8 kcal/mol.
For GGACTTGGAAACGAGTTC (.(((.(....).))).) the same measures were 32.9 °C and -21.5 kcal/mol.
As to GGACAGGGAAACCTGCCC ((.((((....)))).)), the Tm in data set [1] came out at 48.2 °C. The folding enthalpy in data set [2] is -22.3 kcal/mol.
For GGTCTCGAAAGAGGGACC ((((((....)))..))) the same measures were 44 °C and -22.4 kcal/mol.
GGGCTGGGAAACCAACCC (((.(((....))).))): the Tm in data set [1] turned out to be 49 °C. Also, the folding enthalpy in data set [2] was -30 kcal/mol.
For GTGCTCGAAAGAGACCAC ((((((....)))..))) the same measures were 34.4 °C and -14.6 kcal/mol.
Regarding GCCTATGGAAACATAGAC (.(((((....))))).), the Tm in data set [1] amounted to 32.6 °C. Further, in data set [2], the folding enthalpy is -17.4 kcal/mol.
Regarding GCGGTGCCGAAAGGCCGC (((..(((....)))))), in data set [1], the Tm amounted to 62.3 °C. For the same sequence, the folding enthalpy in data set [2] was -19.4 kcal/mol.
For GCGATTCCGAAAGGACGC (((..(((....)))))), in data set [1], the Tm was determined as 46 °C. The folding enthalpy in data set [2] was -26.3 kcal/mol.
In the case of GACTTACGAAAGTAGGTC (((.(((....))).))), the Tm in data set [1] came out at 49.3 °C. Also, in data set [2], the folding enthalpy was -27.5 kcal/mol.
Turning to GCCTTGCGAAAGCACGGC (((.(((....))).))), the Tm in data set [1] was 57.8 °C. Besides, the folding enthalpy in data set [2] is -49.4 kcal/mol.
Regarding GGATGTCGAAAGACTTCC (((.(((....))).))), in data set [1], the Tm came out at 51.5 °C. Besides, in data set [2], the folding enthalpy was -39.6 kcal/mol.
For GACTAGCCGAAAGGCGTC (((..(((....)))))) the same measures were 40.5 °C and -9.39 kcal/mol.
Regarding GATCTTCTGAAAGATC ((((((....)))))), the Tm in data set [1] amounted to 42.1 °C. For the same sequence, the folding enthalpy in data set [2] was -25.4 kcal/mol.
For GGTTCTCGAAAGAGTACC (((.(((....))).))) the same measures were 46.7 °C and -26.1 kcal/mol.
In the same order, the values of GCGTGGCGACGC ((((....)))) are 65.1 °C and -16.4 kcal/mol.
For GCCAGCGAAAGCTGAGGC ((((((....)))..))), the Tm in data set [1] turned out to be 53.5 °C. For the same sequence, in data set [2], the folding enthalpy is -15.5 kcal/mol.
For the sequence GCCGCGGGAAACCGCGAC (.(((((....))))).), the Tm in data set [1] worked out at 59.7 °C. For the same sequence, in data set [2], the folding enthalpy was -10.8 kcal/mol.
In the same order, the values of GGGACAGGAAACTGTTCC ((.((((....)))).)) are 51.4 °C and -36.8 kcal/mol.
In the case of GCACAGCCGAAAGGCTGC (((..(((....)))))), the Tm in data set [1] stood at 39.9 °C. Further, the folding enthalpy in data set [2] was -6.1 kcal/mol.
As for CGGCCGGAAACGGCCCG ((((((....))).))), in data set [1], the Tm worked out at 58.5 °C. In data set [2], the folding enthalpy is -7.26 kcal/mol.
In the same order, the values of GATCCGCTCCGGATC ((((((...)))))) are 59.2 °C and -37.5 kcal/mol.
For the sequence GGTTAGACGAAAGTCACC (((..(((....)))))), the Tm in data set [1] is 27 °C. The folding enthalpy in data set [2] was -6.17 kcal/mol.
With GCGAGGCGAAAGCATAGC ((.(.((....)).).)), in data set [1], the Tm was found to be 55.6 °C. For the same sequence, the folding enthalpy in data set [2] is -21.2 kcal/mol.
With GGAATCGGAAACGGTTTC (.((.((....)).)).), the Tm in data set [1] came out at 32.4 °C. Besides, the folding enthalpy in data set [2] is -26.3 kcal/mol.
For GATCAGACGCCTGATC ((((((....)))))) the same measures were 50 °C and -40.1 kcal/mol.
For GTCCCAGGAAACCAGGAC ((((..(....)..)))), the Tm in data set [1] was determined as 35.6 °C. Moreover, in data set [2], the folding enthalpy is -21.2 kcal/mol.
Consider GTGTGCCGAAAGGCTCAC (((.(((....))).))), for which the Tm in data set [1] worked out at 61.2 °C. Further, the folding enthalpy in data set [2] was -31.5 kcal/mol.
As for CGAGCACGGAAACGTTCG (((..(((....)))))), in data set [1], the Tm worked out at 36.7 °C. Also, the folding enthalpy in data set [2] is -13.5 kcal/mol.
In the same order, the values of GATCCTCTGCAGGATC ((((((....)))))) are 50.7 °C and -37 kcal/mol.
As to GCTGGGCGAAAGCAAAGC (((..((....))..))), the Tm in data set [1] was 54.1 °C. Besides, the folding enthalpy in data set [2] is -20.9 kcal/mol.
For GCAGTCGAAAGACCCTGC ((((((....)))..))) the same measures were 33 °C and -17.3 kcal/mol.
In the same order, the values of GGCTCCGAAAGGACAGCC ((((((....)))..))) are 50.6 °C and -23.1 kcal/mol.
For GCAGGAGCGAAAGCTTGC (((..(((....)))))) the same measures were 44.2 °C and -16.5 kcal/mol.
For the sequence GGGAGTGCGAAAGCACCC (((..(((....)))))), the Tm in data set [1] came to 55.2 °C. The folding enthalpy in data set [2] was -11.6 kcal/mol.
In the same order, the values of GTCGAGGGAAACCTTGAC (((.(((....))).))) are 48.7 °C and -38.5 kcal/mol.
